Sampled rows, rich in hits. Any-hit rate of the full collection: about 3%.
CASP6 VEID inh: caspase-6 (human) enzyme inhibition. purified caspase-6, Z-VEID-R110 cleavage fluorescence. inhibition, % at 12.5 µM. 350,000 tested, 0.53% active. AID 686996;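 active = mean inhibition across replicates at least about 35%, with every replicate also reaching that limit, limit read from the data; inconclusive = only one of the two criteria met; inactive = neither criterion met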;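 note: 0% = median of neutral control wells and 100% = no fluorescence left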
XiGFP reactiv: X-chromosome reactivation activator. XiGFP mouse fibroblasts, % GFP-positive cells imaging, 3 d; cells co-treated with 5-aza-dC sensitizer; scaled so ellipticine positive control = 100%. activation, % at 7.58 µM. 360,000 tested, 0.055% active;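 active = mean normalized replicate activation at least 10% and every replicate at or above 10%; inconclusive = only one of the two criteria met; inactive = mean below 10% and not all replicates reach 10%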;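 note: 0% = median of on-plate neutral control wells and 100% = ellipticine 6 µM median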
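Schedule: 3 d treatment, 15 min room-temperature fixation; system: 68-5-11 XiGFP fibroblast line; buffer or medium: DMEM plus 5-aza-dC sensitizer; control set: ellipticine 6 µM positive control; compound: one concentration, pinned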
esBAF inh: blocks esBAF chromatin remodeling in mouse ES cells; Bmi1-luciferase knock-in reporter, 24 h; 100% = twice the neutral-well signal; reporter increase, % at 12.5 µM; 350,000 tested, 2% active; in the data active = activation above about 40%; inconclusive = no clear call, values can overlap the other calls;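 note: 0% = median of the plate's neutral control wells and 100% = double that signal; a rise in the Bmi1 reporter signal indicates esBAF inhibition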
MITF TRPM1 HTS: activators of MITF-driven TRPM1 promoter activity in SK-MEL-5 cells. SK-MEL-5 TRPM1-promoter luciferase, 24 h; % of positive control, neutral wells = 0. activation, % at 12.5 µM. 300,000 tested, 0.75% active. AID 588334;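 active = mean activation of at least 80% with every replicate also reaching 80%; inconclusive = mean reaches 80% but some replicate falls short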;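 note: 0% = neutral control wells and 100% = parthenolide positive control wells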
Wnt act: activates Wnt/beta-catenin signaling in a reporter cell assay; AID 743398; 300,000 tested, 1.2% active; activator, plate reader; activation, % at 9.35 µM; in the data active = activation above about 30%, passing the limit was not always enough; inconclusive = no clear call, values can overlap the other calls;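 note: 0% = neutral control wells and 100% = positive control wells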
NSD2 HMT inh: inhibitors of human histone methyltransferase NSD2; NSD2 peptide methylation, AlphaScreen, 120 min; inhibition, % at 12.5 µM; 310,000 tested, 0.54% active; in the data active = inhibition above about 50%
esBAF Ring1 qPCR: de-represses Ring1 in mouse ESCs, confirming esBAF inhibition. fold change at 33 µM. mouse ESC E14, Ring1 mRNA RT-qPCR fold change. shares compounds with esBAF inh. AID 743176. 550 tested, under 10 active;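 active = Ring1 gene expression raised more than 2-fold over untreated cells in both replicates at either tested dose; inconclusive = only one replicate above 2-fold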;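 note: Ring1 transcript normalised to actin housekeeping signal by TaqMan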
esBAF Fgf4 qPCR: represses Fgf4 in mouse ESCs, confirming esBAF inhibition; shares compounds with esBAF inh; mouse ESC E14, Fgf4 mRNA qPCR fold change; stronger effect = lower value; 550 tested, 4% active; Fgf4 expression fold change at 33 µM;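 active = Fgf4 expression under 0.8 fold of control in both repeat measurements at one or both tested doses; inconclusive = under 0.8 fold in just a single repeat measurement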;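 note: Fgf4 transcript normalised to actin in duplex TaqMan qPCR; cells exposed to compound for 24 h before lysis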
Bmi1 derepress: de-represses Bmi1 in mouse ESCs, confirming esBAF inhibition. 550 tested, under 10 active. fold change at 33 µM. shares compounds with esBAF inh. mouse ESE14 ES cells, Bmi1 mRNA qPCR fold; stronger effect = higher value;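 active = Bmi1 expression fold change above 6 at either tested concentration, seen in replicate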;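 note: higher fold means more Bmi1 de-repression and stronger esBAF inhibition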
A549 cytotox: kills or reduces viability of A549 cells; shares compounds with esBAF inh; A549 cytotoxicity, plate reader; cell viability change % (negative = cytotoxic), % at 25 µM, hits read low; 550 tested, under 10 active; call rule not given here
HepG2 tox SP: cytotoxicity in HepG2 cells | shares compounds with esBAF inh | plate reader; stronger effect = lower value | activity change, negative = inhibition, % at 25 µM | 550 tested, 4% active | AID 743189; in the data active = activity change below about -50%
HEK293 cytotox SP: HEK293 cell cytotoxicity at single point. shares compounds with esBAF inh. plate reader. activity change, negative = inhibition, % at 25 µM, hits read low. 550 tested, 3% active; in the data active = activity change below about -38%, passing the limit was not always enough
Starred values were filed as active, the others as inactive; ? = inconclusive; . = not tested or not shown.

SMILES	CASP6 VEID inh	XiGFP reactiv	esBAF inh	MITF TRPM1 HTS	Wnt act	NSD2 HMT inh	esBAF Ring1 qPCR	esBAF Fgf4 qPCR	Bmi1 derepress	A549 cytotox	HepG2 tox SP	HEK293 cytotox SP
COc1cc(C)ccc1OCc1cc(C(=O)N2CCN(C3CCCCC3)CC2)no1	0.8	0.0	61.2*	66.2	18.9	10.6	1.05	1.02	1.73	4.0	-2.8	-6.4
COCC(=O)Nc1ccc2c(c1)[C@H]1C[C@H](CC(=O)NC3CCCCC3)O[C@H](CO)[C@H]1O2	0.7	0.7	19.4	.	.	.	.	.	.	.	.	.
Cc1csc(NC(=O)Nc2ccc(Cl)cc2)n1	.	.	59.9*	63.4	18.5	-2.1	1.03	0.996	1.57	-13.3	-16.2	-12.3
COc1ccc2nc(C(c3ccc(C)cc3)n3c(-c4ccccc4Br)nc4ccccc43)[nH]c2c1 (configuration not stated)	-0.1	0.1	?	.	-2.8	.	0.963	1.17	1.72	-8.1	3.6	-25.3
Oc1cccc(/C=N/N2CCCCC2)c1O	2.3	0.1	61.3*	66.5	?	-2.3	1.02	1.17	1.87	-11.7	-42.5	-16.5
CCCCSc1nc(CCC)cc(=O)[nH]1	.	.	.	.	.	1.8	.	.	.	.	.	.
CNC[C@@H]1Oc2ccc(NC(=O)NC(C)C)cc2CC(=O)N(C)C[C@H]1C	.	0.2	.	.	.	.	.	.	.	.	.	.
Cc1ccc(C(=O)Cc2ccccc2)c(O)c1	-3.1	0.2	61.9*	38.9	5.9	0.6	1.02	1.01	1.58	-10.1	-30.9	-12.7
CCC(=O)N1CC[C@@H]2[C@H]1c1cc(C#Cc3cccc(OC)c3)ccc1N[C@@H]2CO	.	0.1	0.1	.	.	.	.	.	.	.	.	.
Cc1cc2oc(=O)cc(CN(C)Cc3ccccc3F)c2cc1Cl	3.1	0.0	63.7*	60.0	9.0	-3.4	1.3	0.653*	1.5	3.5	-0.9	-2.1
CCc1c(C)nc(N)c(C#N)c1-c1ccccc1	-1.0	0.0	0.5	-2.8	-13.4	-1.9	.	.	.	.	.	.
CCn1cnc2cc(NCc3ccccc3Cl)ccc21	3.2	0.4	76.7*	86.8*	12.4	13.0	1.01	0.996	1.26	1.7	2.4	10.9
Cc1ccc(O)c(-c2cc(-c3cccc(F)c3)n[nH]2)c1	.	.	25.0	-5.7	4.9	1.8	.	.	.	.	.	.
C=CCNc1nc(NCc2ccc(NC(C)=O)cc2)c2sc(-c3ccccc3)cc2n1	-0.6	0.7	65.9*	.	-0.4	-2.2	.	.	.	-69.2*	-88.5*	-121.4*
CC(C)c1ccc(CNc2ncccn2)cc1	-12.1	0.6	54.9*	.	11.2	4.8	1.19	0.828	1.65	-7.5	-16.1	-10.9
Cc1ccc(NC(=O)Nc2ccc(F)cc2)cc1Cl	0.7	0.2	68.0*	43.5	8.4	-15.4	1.28	0.97	1.65	-2.2	-34.2	-2.6
CC(=O)Nc1ccc(NC(=O)c2cc(-c3cc(C)c(C)cc3O)n[nH]2)cc1	-3.5	0.1	-0.2	-1.1	2.9	-0.8	.	.	.	.	.	.
Cc1ccc2c3c([nH]c2c1C)-c1nonc1CC3	.	.	54.6*	46.8	11.3	-2.5	1.22	?	1.75	-3.3	-33.6	-24.1
C[C@@H]1CN([C@H](C)CO)C(=O)c2cc(NC(=O)c3ccccc3)ccc2O[C@@H](C)CCCCO[C@@H]1CN(C)C(=O)CCC(F)(F)F	0.3	0.1	2.0	.	.	.	.	.	.	.	.	.
COC(=O)C1=C(Nc2ccccc2NC(=O)CCCC(=O)O)CSC1	2.9	0.0	.	.	2.9	-0.6	.	.	.	.	.	.
COc1ccc(NC(=O)N2CC3(C2)CN(C(=O)c2cccnc2)[C@H](CO)c2[nH]c4cc(OC)ccc4c23)cc1	0.3	0.4	.	.	.	.	.	.	.	.	.	.

Source: PubChem
